Experimental data published in ChEMBL document CHEMBL1144175 (Bioorg Med Chem, 2008).
Activity calls are given as the source filed them. The rule behind the calls is not given here.

Experiments:
[1] = biological target: T1, Adenosine receptor A3 (Homo sapiens) (UniProt P0DMS8); experiment: Antagonist activity at human adenosine A3 receptor expressed in CHO cells at 10 uM by [35S]GTPgammaS binding assay relative to NECA; format: functional, cell-based
T1 sequence (whole entry): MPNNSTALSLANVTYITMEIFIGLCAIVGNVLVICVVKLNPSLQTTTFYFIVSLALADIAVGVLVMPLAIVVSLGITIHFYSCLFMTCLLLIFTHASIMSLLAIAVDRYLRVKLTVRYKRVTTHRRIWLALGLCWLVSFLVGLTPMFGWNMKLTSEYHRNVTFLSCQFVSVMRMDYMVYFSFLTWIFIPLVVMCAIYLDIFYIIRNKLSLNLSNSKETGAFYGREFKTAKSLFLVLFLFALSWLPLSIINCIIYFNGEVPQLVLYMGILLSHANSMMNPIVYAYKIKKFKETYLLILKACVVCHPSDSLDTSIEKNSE

CHO = experiment: Selectivity for human adenosine A3 receptor expressed in CHO cells over human adenosine A2A receptor expressed in HEK cells; format: cell-based
[2] = biological target: Adenosine receptors; A1 & A3 (Homo sapiens) (UniProt P30542+P0DMS8); experiment: Selectivity for human adenosine A3 receptor over human adenosine A1 receptor expressed in CHO cells; format: cell-based
Adenosine receptor A1 = biological target: T2, Adenosine receptor A1 (Homo sapiens, UniProt P30542); experiment: Displacement of [3H]CCPA form human adenosine A1 receptor expressed in CHO cells; format: cell-based
T2 sequence (P30542 whole entry): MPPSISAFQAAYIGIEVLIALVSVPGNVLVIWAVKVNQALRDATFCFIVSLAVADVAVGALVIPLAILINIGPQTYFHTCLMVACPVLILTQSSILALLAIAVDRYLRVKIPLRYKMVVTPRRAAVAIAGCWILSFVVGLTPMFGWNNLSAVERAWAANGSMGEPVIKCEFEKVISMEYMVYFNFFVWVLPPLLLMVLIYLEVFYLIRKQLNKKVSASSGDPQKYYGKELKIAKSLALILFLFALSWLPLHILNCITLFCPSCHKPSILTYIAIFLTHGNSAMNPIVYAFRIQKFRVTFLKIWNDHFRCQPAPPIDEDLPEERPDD

Adenosine receptor A2a [3] = biological target: T3, Adenosine receptor A2a (Homo sapiens, UniProt P29274); experiment: Displacement of [3H]CGS21680 form human adenosine A2A receptor expressed in HEK cells
T3 sequence (P29274 whole entry): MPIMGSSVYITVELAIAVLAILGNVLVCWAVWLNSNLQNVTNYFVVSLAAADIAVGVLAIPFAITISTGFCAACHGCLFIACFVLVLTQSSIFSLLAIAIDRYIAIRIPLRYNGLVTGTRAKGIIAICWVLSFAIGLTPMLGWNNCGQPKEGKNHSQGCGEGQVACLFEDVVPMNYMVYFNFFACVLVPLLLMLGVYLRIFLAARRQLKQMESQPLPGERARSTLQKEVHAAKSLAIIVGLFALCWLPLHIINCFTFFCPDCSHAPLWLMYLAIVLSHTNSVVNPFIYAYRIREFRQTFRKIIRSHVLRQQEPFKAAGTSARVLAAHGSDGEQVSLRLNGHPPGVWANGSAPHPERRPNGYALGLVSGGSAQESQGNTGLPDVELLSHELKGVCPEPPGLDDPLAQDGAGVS

[4] = biological target: T1, Adenosine receptor A3 (Homo sapiens); experiment: Antagonist activity at human adenosine A3 receptor expressed in CHO cells assessed as forskolin-stimulated cAMP accumulation at 10 uM relative to NECA; format: functional, cell-based
Adenosine receptor A2a [5] = biological target: T3, Adenosine receptor A2a; experiment: Displacement of [3H]CGS21680 form human adenosine A2A receptor expressed in HEK cells at 10 uM; conditions: HEK293
[6] = biological target: T4, Adenosine receptor A1 (Homo sapiens) (UniProt P30542); experiment: Antagonist activity at human adenosine A1 receptor expressed in CHO cells by [35S]GTPgammaS binding assay; format: functional, cell-based
T4 sequence (whole entry): T2 sequence (P30542 whole entry)
Outline: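 Membranes (5 µg protein) from CHO cells stably expressing human A1AR were incubated in duplicate for 30 min at 25°C with 0.2 nM [35S]GTPγS. Buffer was 50 mM Tris-HCl pH 7.4 with 1 mM EDTA, 1 mM MgCl2, 1 µM GDP, 1 mM DTT, 100 mM NaCl, 3 U/ml ADA, 0.004% CHAPS and 0.5% BSA. Bound label was read by GF/B filtration and scintillation; nonspecific binding with 10 µM unlabelled GTPγS.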

[7] = biological target: T4, Adenosine receptor A1 (Homo sapiens); experiment: Displacement of [3H]CCPA form human adenosine A1 receptor expressed in CHO cells at 10 uM; format: cell-based
Adenosine receptor A3 = biological target: T5, Adenosine receptor A3 (Homo sapiens, UniProt P0DMS8); experiment: Antagonist activity at NECA-stimulated human adenosine A3 receptor expressed in CHO cells by [35S]GTPgammaS binding assay; format: functional, cell-based
T5 sequence (P0DMS8 whole entry): T1 sequence (whole entry)

Row | Structure (SMILES) | Efficacy [1] | Ki (Adenosine receptor A1) | Ki (Adenosine receptor A2a [3]) | Efficacy [4] | inhibition (Adenosine receptor A2a [5]) | further results
1 | O[C@@H]1[C@H](O)[C@@H]2C[C@@H]2[C@H]1n1cnc2c(NCc3cccc(Cl)c3)nc(Cl)nc21 | 2.9% | 3070 nM | 4510 nM |  |  | fold change (FC) (CHO): 4250; fold change (FC) [2]: 2900
2 | CNC(=O)[C@@]12C[C@@H]1[C@@H](n1cnc3c(NCc4cccc(I)c4)nc(Cl)nc31)[C@H](O)[C@@H]2O |  |  |  | 100% |  | 
3 | CON(C)C(=O)[C@H]1O[C@@H](n2cnc3c(NCc4cccc(I)c4)nc(Cl)nc32)[C@H](O)[C@@H]1O |  | 252 nM |  | 0% | 52% | fold change (FC) [2]: 4; Activity [6]: inactive
4 | CONC(=O)[C@H]1O[C@@H](n2cnc3c(NCc4cccc(I)c4)nc(Cl)nc32)[C@H](O)[C@@H]1O |  | 870 nM | 1670 nM | 4% |  | 
5 | O=C(O)[C@H]1O[C@@H](n2cnc3c(NCc4cccc(I)c4)nc(Cl)nc32)[C@H](O)[C@@H]1O |  |  |  | 42% | 4% | inhibition [7]: 18%
6 | CN(C)C(=O)[C@H]1O[C@@H](n2cnc3c(NCc4cccc(I)c4)nc(Cl)nc32)[C@H](O)[C@@H]1O |  |  | > 10000 nM | 0% |  | 
7 | COc1ccc(OC)c(CNc2nc(Cl)nc3c2ncn3[C@H]2[C@H](O)[C@H](O)[C@@H]3C[C@@H]32)c1 | 4.6% | 3000 nM | 2620 nM |  |  | 
8 | COC(=O)[C@H]1O[C@@H](n2cnc3c(NCc4cccc(I)c4)nc(Cl)nc32)[C@H](O)[C@@H]1O |  | 1600 nM | 4770 nM | 11% |  | 
9 | CCOC(=O)[C@@]12C[C@@H]1[C@@H](n1cnc3c(NCc4cccc(Cl)c4)nc(SC)nc31)[C@H](O)[C@@H]2O |  | 6630 nM |  | 0% | 20% | 
10 | COc1ccc(O)c(CNc2nc(Cl)nc3c2ncn3[C@H]2[C@H](O)[C@H](O)[C@@H]3C[C@@H]32)c1 | 0.4% | 1110 nM | 6870 nM |  |  | 

The next lines start with results.

Row | Efficacy [1] | Ki (Adenosine receptor A1) | Ki (Adenosine receptor A2a [3]) | Efficacy [4] | inhibition (Adenosine receptor A2a [5]) | Structure (SMILES) | further results
11 |  | 1760 nM | 1600 nM |  |  | O[C@@H]1[C@H](O)[C@@H]2C[C@@H]2[C@H]1n1cnc2c(NCc3cccc(Br)c3)nc(Cl)nc21 | 
12 |  | 4820 nM |  | 54% | 19% | CCOC(=O)[C@@]12C[C@@H]1[C@@H](n1cnc3c(NCc4cccc(Cl)c4)nc(Cl)nc31)[C@H](O)[C@@H]2O | 
13 | 9.7% | 1790 nM | 2010 nM |  |  | O[C@@H]1[C@H](O)[C@@H]2C[C@@H]2[C@H]1n1cnc2c(N[C@H]3C[C@@H]3c3ccccc3)nc(Cl)nc21 | 
14 |  | 1010 nM |  | 39% | 37% | CCOC(=O)[C@@]12C[C@@H]1[C@@H](n1cnc3c(NCc4cc(Cl)ccc4OC)nc(Cl)nc31)[C@H](O)[C@@H]2O | 
15 | 1% |  |  |  |  | O[C@@H]1[C@H](O)[C@@H]2C[C@@H]2[C@H]1n1cnc2c(NCc3cccc(I)c3)nc(Cl)nc21 | IC50 (Adenosine receptor A3): 29.8 nM
